# Data taken from ChEMBL document CHEMBL1806473, “Structure-based optimization of click-based histone deacetylase inhibitors” (Eur J Med Chem, 2011).
# Columns and labels:
# [1] = tested on: CCRF-CEM; assay: Antiproliferative activity against human CCRF-CEM cells by SRB assay; format: functional
# In short: (§1)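 Tested in the NCI in vitro human tumor cell line screen, run by the National Cancer Institute. Each compound was given at five concentrations (100, 10, 1.0, 0.1 and 0.01 μM). GI50 is the drug concentration that reduces growth of treated cells to half that of control cells during drug incubation, judged from the SRB signal.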
# [2] = tested on: K562; assay: Antiproliferative activity against human K562 cells by SRB assay; format: functional; in short: as §1
# [3] = tested on: A549; assay: Antiproliferative activity against human A549 cells by SRB assay; format: functional; in short: as §1
# [4] = tested on: HOP-92; assay: Antiproliferative activity against human HOP92 cells by SRB assay; format: functional; in short: as §1
# [5] = tested on: NCI-H322M; assay: Antiproliferative activity against human NCI-H322M cells by SRB assay; format: functional; in short: as §1
# [6] = tested on: NCI-H460; assay: Antiproliferative activity against human NCI-H460 cells by SRB assay; format: functional; in short: as §1
# [7] = tested on: HCT-116; assay: Antiproliferative activity against human HCT116 cells by SRB assay; format: functional; in short: as §1
# [8] = tested on: SW-620; assay: Antiproliferative activity against human SW620 cells by SRB assay; format: functional
# In short: (§2)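 Cell growth was tested in the NIH in vitro disease-oriented human tumor cell line screen, which NCI ran for these compounds. Compounds were tested at five concentrations (100, 10, 1.0, 0.1 and 0.01 μM), and growth was read by SRB signal. GI50 is the drug concentration that reduces growth of treated cells to half that of control cells during drug incubation.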
# [9] = tested on: SF-268; assay: Antiproliferative activity against human SF268 cells by SRB assay; format: functional; in short: as §1
# [10] = tested on: SF-539; assay: Antiproliferative activity against human SF539 cells by SRB assay; format: functional; in short: as §1
# [11] = tested on: SNB-19; assay: Antiproliferative activity against human SNB19 cells by SRB assay; format: functional; in short: as §1
# [12] = tested on: SNB-75; assay: Antiproliferative activity against human SNB75 cells by SRB assay; format: functional; in short: as §2
# [13] = tested on: U-251; assay: Antiproliferative activity against human U251 cells by SRB assay; format: functional; in short: as §2
# [14] = tested on: LOX IMVI; assay: Antiproliferative activity against human LOXIMVI cells by SRB assay; format: functional; in short: as §1
# [15] = tested on: Malme-3M; assay: Antiproliferative activity against human MALME-3M cells by SRB assay; format: functional; in short: as §1
# [16] = tested on: M14; assay: Antiproliferative activity against human M14 cells by SRB assay; format: functional; in short: as §1
# [17] = tested on: MDA-MB-435; assay: Antiproliferative activity against human MDA-MB-435 cells by SRB assay; format: functional; in short: as §1
# [18] = tested on: SK-MEL-5; assay: Antiproliferative activity against human SK-MEL-5 cells by SRB assay; format: functional; in short: as §1
# [19] = tested on: UACC-257; assay: Antiproliferative activity against human UACC257 cells by SRB assay; format: functional; in short: as §2
# [20] = tested on: UACC-62; assay: Antiproliferative activity against human UACC62 cells by SRB assay; format: functional; in short: as §2
# [21] = tested on: IGROV-1; assay: Antiproliferative activity against human IGROV1 cells by SRB assay; format: functional; in short: as §1
# [22] = tested on: OVCAR-3; assay: Antiproliferative activity against human OVCAR3 cells by SRB assay; format: functional; in short: as §1
# [23] = tested on: OVCAR-8; assay: Antiproliferative activity against human OVCAR8 cells by SRB assay; format: functional; in short: as §1
# [24] = tested on: 786-0; assay: Antiproliferative activity against human 786-0 cells by SRB assay; format: functional; in short: as §1
# [25] = tested on: A498; assay: Antiproliferative activity against human A498 cells by SRB assay; format: functional; in short: as §1
# [26] = tested on: ACHN; assay: Antiproliferative activity against human ACHN cells by SRB assay; format: functional; in short: as §1
# [27] = tested on: RXF 393; assay: Antiproliferative activity against human RXF393 cells by SRB assay; format: functional; in short: as §1
# [28] = tested on: SN12C; assay: Antiproliferative activity against human SN12C cells by SRB assay; format: functional; in short: as §1
# [29] = tested on: UO-31; assay: Antiproliferative activity against human UO31 cells by SRB assay; format: functional; in short: as §2
# [30] = tested on: DU-145; assay: Antiproliferative activity against human DU145 cells by SRB assay; format: functional; in short: as §1
# [31] = tested on: MCF7; assay: Antiproliferative activity against human MCF7 cells by SRB assay; format: functional; in short: as §1
# [32] = Antiproliferative activity against human Hs 578T cells by SRB assay; format: functional; in short: as §1
# [33] = tested on: BT-549; assay: Antiproliferative activity against human BT549 cells by SRB assay; format: functional; in short: as §1
# [34] = tested on: T47D; assay: Antiproliferative activity against human T47D cells by SRB assay; format: functional; in short: as §2
# [35] = tested on: MDA-MB-468; assay: Antiproliferative activity against human MDA-MB-468 cells by SRB assay; format: functional; in short: as §1
# [36] = tested on: HL-60(TB); assay: Cytotoxicity against human HL-60(TB) cells; format: cell-based
# [37] = tested on: K562; assay: Cytotoxicity against human K562 cells; format: cell-based
# [38] = tested on: RPMI-8226; assay: Cytotoxicity against human RPMI8226 cells; format: cell-based
# In short: (§3)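 Tested in the NCI in vitro disease-oriented human tumour cell line screen, with screening performed by NCI. Growth was read by SRB signal over the drug incubation period at five concentrations: 100, 10, 1.0, 0.1 and 0.01 μM. GI50 is the concentration that reduces growth of treated cells to half that of control cells.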
# [39] = tested on: SR; assay: Cytotoxicity against human SR cells; format: cell-based
# In short: (§4)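 Screened by NCI in its in vitro disease-oriented human tumour cell line panel. Compounds tested at five concentrations (100, 10, 1.0, 0.1 and 0.01 μM). Growth read by sulforhodamine B (SRB) signal. GI50 is the concentration reducing growth of treated cells to half that of control cells during the drug incubation.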
# [40] = tested on: A549; assay: Cytotoxicity against human A549 cells; format: cell-based; in short: as §3
# [41] = tested on: NCI-H23; assay: Cytotoxicity against human NCI-H23 cells; format: cell-based
# [42] = tested on: NCI-H322M; assay: Cytotoxicity against human NCI-H322M cells; format: cell-based
# [43] = tested on: NCI-H460; assay: Cytotoxicity against human NCI-H460 cells; format: cell-based
# [44] = tested on: COLO 205; assay: Cytotoxicity against human COLO205 cells; format: cell-based; in short: as §3
# [45] = tested on: HCT-15; assay: Cytotoxicity against human HCT15 cells; format: cell-based; in short: as §3
# [46] = tested on: HT-29; assay: Cytotoxicity against human HT-29 cells; format: cell-based; in short: as §3
# [47] = tested on: SW-620; assay: Cytotoxicity against human SW620 cells; format: cell-based; in short: as §4
# [48] = tested on: SF-268; assay: Cytotoxicity against human SF268 cells; format: cell-based; in short: as §3
# [49] = tested on: SF-295; assay: Cytotoxicity against human SF295 cells; format: cell-based; in short: as §3
# [50] = tested on: SF-539; assay: Cytotoxicity against human SF539 cells; format: cell-based; in short: as §3
# [51] = tested on: LOX IMVI; assay: Cytotoxicity against human LOXIMVI cells; format: cell-based
# [52] = tested on: MDA-MB-435; assay: Cytotoxicity against human MDA-MB-435 cells; format: cell-based
# [53] = tested on: UACC-257; assay: Cytotoxicity against human UACC257 cells; format: cell-based; in short: as §4
# [54] = tested on: UACC-62; assay: Cytotoxicity against human UACC62 cells; format: cell-based; in short: as §4
# [55] = tested on: IGROV-1; assay: Cytotoxicity against human IGROV1 cells; format: cell-based
# [56] = tested on: OVCAR-4; assay: Cytotoxicity against human OVCAR4 cells; format: cell-based
# [57] = tested on: OVCAR-8; assay: Cytotoxicity against human OVCAR8 cells; format: cell-based
# [58] = tested on: SK-OV-3; assay: Cytotoxicity against human SKOV3 cells; format: cell-based
# [59] = tested on: 786-0; assay: Cytotoxicity against human 786-0 cells; format: cell-based
# [60] = tested on: ACHN; assay: Cytotoxicity against human ACHN cells; format: cell-based
# [61] = tested on: TK-10; assay: Cytotoxicity against human TK10 cells; format: cell-based; in short: as §4
# [62] = tested on: UO-31; assay: Cytotoxicity against human UO31 cells; format: cell-based; in short: as §4
# [63] = tested on: DU-145; assay: Cytotoxicity against human DU145 cells; format: cell-based; in short: as §3
# [64] = Cytotoxicity against human Hs 578T cells; format: cell-based
# [65] = tested on: BT-549; assay: Cytotoxicity against human BT549 cells; format: cell-based
smiles,measurement,setting,value
O=C(/C=C/c1cn(C(/C=C/c2ccccc2)Cc2ccccc2)nn1)NO (stereo not given),GI50,[1],320 nM
same,GI50,[2],1050 nM
same,GI50,[3],1410 nM
same,GI50,[4],1080 nM
same,GI50,[5],1370 nM
same,GI50,[6],1040 nM
same,GI50,[7],382 nM
same,GI50,[8],892 nM
same,GI50,[9],1220 nM
same,GI50,[10],1140 nM
same,GI50,[11],2000 nM
same,GI50,[12],258 nM
same,GI50,[13],948 nM
same,GI50,[14],521 nM
same,GI50,[15],305 nM
same,GI50,[16],1180 nM
same,GI50,[17],866 nM
same,GI50,[18],879 nM
same,GI50,[19],1680 nM
same,GI50,[20],898 nM
same,GI50,[21],836 nM
same,GI50,[22],1160 nM
same,GI50,[23],630 nM
same,GI50,[24],1380 nM
same,GI50,[25],1160 nM
same,GI50,[26],1230 nM
same,GI50,[27],1210 nM
same,GI50,[28],2340 nM
same,GI50,[29],650 nM
same,GI50,[30],1080 nM
same,GI50,[31],1210 nM
same,GI50,[32],934 nM
same,GI50,[33],1620 nM
same,GI50,[34],411 nM
same,GI50,[35],1520 nM
same,LC50,[36],> 100000 nM
same,LC50,[37],> 100000 nM
same,LC50,[38],> 100000 nM
same,LC50,[39],> 100000 nM
same,LC50,[40],64600 nM
same,LC50,[41],8680 nM
same,LC50,[42],46700 nM
same,LC50,[43],27200 nM
same,LC50,[44],8000 nM
same,LC50,[45],74500 nM
same,LC50,[46],> 100000 nM
same,LC50,[47],13600 nM
same,LC50,[48],9170 nM
same,LC50,[49],6560 nM
same,LC50,[50],6910 nM
same,LC50,[51],4620 nM
same,LC50,[52],15700 nM
same,LC50,[53],93700 nM
same,LC50,[54],6340 nM
same,LC50,[55],8180 nM
same,LC50,[56],61600 nM
same,LC50,[57],> 100000 nM
same,LC50,[58],13300 nM
same,LC50,[59],6450 nM
same,LC50,[60],13700 nM
same,LC50,[61],12900 nM
same,LC50,[62],6570 nM
same,LC50,[63],46300 nM
same,LC50,[64],74600 nM
same,LC50,[65],> 100000 nM
